Laboratory results taken from ChEMBL document CHEMBL1142328, “Imidazolidines as new anti-Trypanosoma cruzi agents: biological evaluation and structure-activity relationships” (Bioorg Med Chem, 2008).
Active and inactive are the calls of the source. The calls are words filed in the database; no cut-off is given here.

How the values were obtained:
[1] = system: Trypanosoma cruzi; assay: Growth inhibition of Trypanosoma cruzi epimastigotes Tulahuen 2 at 25 uM; format: functional; conditions: for inhibition of growth at 25 µM: read-out: GI
How it was run: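 Epimastigotes in BHI-Tryptose + 5% FBS at 28 °C, inoculated at 1×10^6 cells/mL from 10-day stationary culture. Drug tested at 25 μM from DMSO stock (final DMSO ≤0.4%; 0.4% DMSO control). Inhibition % = {1 − [(Ap − A0p)/(Ac − A0c)]}×100 using A600 at day 0 and day 5. Means of three experiments.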

[2] = system: Trypanosoma cruzi; assay: Growth inhibition of Trypanosoma cruzi epimastigotes Tulahuen 2; format: functional, organism-based
How it was run: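 Epimastigotes grown axenically at 28 °C in BHI-Tryptose with 5% FBS. Stationary-phase (10-day) cells inoculated at 1×10^6 cells/mL into medium with drug (DMSO stock, final DMSO ≤0.4%; 0.4% DMSO control). Growth followed by A600 daily. IC50 = concentration reducing the day-5 absorbance ratio vs control to 50%, over increasing concentrations. Means of three experiments.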

[3] = system: Trypanosoma cruzi; assay: Increase in lactose metabolite excretion in cell free medium of Trypanosoma cruzi Y relative to control; format: functional, organism-based; conditions: in the assay text read “lactate” for “lactose”
How it was run: (§1)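 Parasites treated with compound for 2 days. 5 mL of culture centrifuged at 1500g, 10 min, 4 °C. Parasite-free supernatant stored at −20 °C, then analysed by 1H NMR. Metabolite signals confirmed by spiking and by a 4 µg/mL standard in phosphate buffer pH 7.4. Increase expressed as % relative to untreated cells.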

[4] = system: Trypanosoma cruzi; assay: Increase in alanine metabolite excretion in cell free medium of Trypanosoma cruzi Y relative to control; format: functional, organism-based; how it was run: as §1
[5] = system: Trypanosoma cruzi; assay: Increase in acetate metabolite excretion in cell free medium of Trypanosoma cruzi Y relative to control; format: functional, organism-based; how it was run: as §1
[6] = system: Trypanosoma cruzi; assay: Increase in glycine metabolite excretion in cell free medium of Trypanosoma cruzi Y relative to control; format: functional, organism-based; how it was run: as §1

Row | IC50 [2] [µM] | Compound | inhibition of growth at 25 µM [1] [%] | also measured
1 | 10.2 | Clc1ccc(CN2CCN(Cc3ccc(Cl)cc3)C2/C=C/c2ccccc2)cc1 | 100 | –
2 | 5 | Clc1ccc(CN2CCN(Cc3ccc(Cl)cc3)C2c2ccccc2)cc1 | 94.5 | –
3 | 9 | Clc1ccc(CN2CCN(Cc3ccc(Cl)cc3)C2c2ccc(Cl)c(Cl)c2)cc1 | 92 | –
4 | 25 | Clc1ccc(C2N(Cc3ccc(Cl)c(Cl)c3)CCN2Cc2ccc(Cl)c(Cl)c2)cc1 | 50 | –
5 | 6.4 | Clc1ccc(CN2CCN(Cc3ccc(Cl)c(Cl)c3)C2c2ccccc2)cc1Cl | 100 | –
6 | 14.5 | O=[N+]([O-])c1ccc(C2N(Cc3ccc(Cl)cc3)CCN2Cc2ccc(Cl)cc2)cc1 | 100 | –
7 | 23 | COc1ccc(CN2CCN(Cc3ccc(OC)cc3)C2c2cccc([N+](=O)[O-])c2)cc1 | 93 | –
8 | 13.4 | Cc1ccc(CN2CCN(Cc3ccc(C)cc3)C2c2cccc(Cl)c2)cc1 | 99 | –
9 | 11 | Clc1ccc(CN2CCN(Cc3ccc(Cl)cc3)C2c2ccccc2Cl)cc1 | 100 | –
10 | 4.3 | Clc1ccc(CN2CCN(Cc3ccc(Cl)cc3)C2c2ccco2)cc1 | 89.4 | –
11 | 9 | Cc1ccc(CN2CCN(Cc3ccc(C)cc3)C2c2ccc(Cl)cc2)cc1 | 100 | –
12 | 14 | COc1ccc(CN2CCN(Cc3ccc(OC)cc3)C2c2cccc(Cl)c2)cc1 | 95 | –
13 | 4.3 | Oc1ccccc1C1N(Cc2ccc(Cl)cc2)CCN1Cc1ccc(Cl)cc1 | 86.8 | –
14 | 14.7 | Clc1cccc(CN2CCN(Cc3cccc(Cl)c3)C2c2ccccc2)c1 | 100 | –
15 | 8.9 | Clc1ccc(CN2CCN(Cc3ccc(Cl)cc3)C2c2ccc(Cl)cc2)cc1 | 100 | –
16 | 23.5 | Clc1ccc(C2N(Cc3ccccc3)CCN2Cc2ccccc2)cc1 | 60 | –
17 | 5 | COc1ccc(C2N(Cc3ccc(Cl)cc3)CCN2Cc2ccc(Cl)cc2)cc1 | 100 | –
18 | 12.5 | Cc1ccc(CN2CCN(Cc3ccc(C)cc3)C2c2ccccc2)cc1 | 100 | –
19 | 16 | COc1ccc(CN2CCN(Cc3ccc(OC)cc3)C2c2ccc(Cl)c(Cl)c2)cc1 | 91 | –
20 | 14.9 | COc1ccc(CN2CCN(Cc3ccc(OC)cc3)C2c2ccc(Cl)cc2)cc1 | 100 | –
21 | 4.6 | Oc1cccc(C2N(Cc3ccc(Cl)cc3)CCN2Cc2ccc(Cl)cc2)c1 | 97.4 | Activity [3]: 30%; Activity [4]: 40%; Activity [5]: 60%; Activity [6]: 60%
22 | 4.7 | Clc1ccc(CN2CCN(Cc3ccc(Cl)cc3)C2c2cccc(Cl)c2)cc1 | 100 | –

The next lines start with the molecule.

Row | Compound | IC50 [2] [µM] | inhibition of growth at 25 µM [1] [%] | also measured
23 | COc1ccc(N2CCN(CN3CCN(c4ccc(OC)cc4)C3)C2)cc1 | – | 0 | –
24 | Oc1ccccc1CNCCNCc1ccccc1O | – | – | Activity [1]: inactive
25 | Brc1ccc(N2CCN(CN3CCN(c4ccc(Br)cc4)C3)C2)cc1 | – | 0 | –
26 | Clc1cccc(N2CCN(CN3CCN(c4cccc(Cl)c4)C3)C2)c1 | – | 8 | –
27 | CN1CCN(c2ccccc2)C1c1ccccc1 (stereo unspecified) | – | 0 | –
28 | Clc1ccc(N2CCN(Cc3ccccc3)C2)cc1 | – | 64.7 | –
29 | Clc1ccc(CN2CCN(Cc3ccc(Cl)c(Cl)c3)C2)cc1Cl | 15.1 | 100 | –
30 | Clc1ccc(CN2CCN(Cc3ccc(Cl)c(Cl)c3)C2c2ccc(Cl)c(Cl)c2)cc1Cl | – | 30 | –
31 | COc1ccc(CN2CCN(Cc3ccc(OC)cc3)C2C)cc1 | 37 | 40 | –
32 | O=[N+]([O-])c1ccc(N2CCN(CN3CCN(c4ccc([N+](=O)[O-])cc4)C3)C2)cc1 | – | 0 | –
33 | Oc1ccccc1CN1CCN(Cc2ccccc2O)C1c1ccccc1 | – | 4.8 | –
34 | CC1N(c2ccccc2)CCN1c1ccccc1 | – | 12.4 | –
35 | CC1CS(=O)(=O)CCN1/N=C/c1ccc([N+](=O)[O-])o1 (stereo unspecified) [NIFURTIMOX] | – | 100 | –
36 | COc1ccc(CNCCNCc2ccc(OC)cc2)cc1 | 16.2 | – | –
37 | Brc1cccc(N2CCN(CN3CCN(c4cccc(Br)c4)C3)C2)c1 | – | 10.8 | –
38 | c1ccc(N2CCN(c3ccccc3)C2)cc1 | – | 12.3 | –
39 | Cc1ccc(N2CCN(Cc3ccccc3)C2)cc1 | – | 44.2 | –
40 | Clc1ccc(CN2CCN(Cc3ccc(Cl)c(Cl)c3)C2c2ccco2)cc1Cl | 4.1 | 93.9 | Activity [3]: 10%; Activity [4]: 30%; Activity [5]: 10%; Activity [6]: 15%

Row | Compound | IC50 [2] [µM] | inhibition of growth at 25 µM [1] [%] | also measured
41 | Clc1ccc(CNCCNCc2ccc(Cl)cc2)cc1 | 2 | – | –
42 | Cc1ccc(N2CCN(Cc3ccccc3)C2c2ccccc2)cc1 (stereo unspecified) | – | 46 | –
43 | c1ccc(N2CCN(CN3CCN(c4ccccc4)C3)C2)cc1 | – | 0 | –
44 | c1ccc(C2N(c3ccccc3)CCN2c2ccccc2)cc1 | – | 39.6 | –
45 | Clc1ccc(N2CCN(Cc3ccccc3)C2c2ccccc2)cc1 (stereo unspecified) | – | 70.4 | –
46 | COc1ccc(CN2CCN(Cc3ccc(OC)cc3)C2c2ccccc2Cl)cc1 | 25.3 | 49 | –
47 | Clc1ccc(N2CCN(CN3CCN(c4ccc(Cl)cc4)C3)C2)cc1 | – | 0 | –
48 | Clc1cccc(CN2CCN(Cc3cccc(Cl)c3)C2)c1 | 9.7 | 100 | –
49 | c1ccc(CN2CCN(Cc3ccccc3)C2c2ccccc2)cc1 | – | 63 | –
50 | COc1ccc(CN2CCN(Cc3ccc(OC)cc3)C2c2ccccc2)cc1 | 1.1 | 75.3 | –
51 | COc1ccc(CN2CCN(Cc3ccc(OC)cc3)C2/C=C/c2ccccc2)cc1 | 10 | 98.6 | –
52 | COc1ccc(CN2CCN(Cc3ccc(OC)cc3)C2c2ccc([N+](=O)[O-])cc2)cc1 | 16.5 | 83 | –
53 | c1ccc(CN2CCN(c3ccccc3)C2c2ccccc2)cc1 (stereo unspecified) | – | 45.1 | –
54 | Cc1ccc(N2CCN(CN3CCN(c4ccc(C)cc4)C3)C2)cc1 | – | 0 | –
55 | Clc1ccc(CN2CCN(Cc3ccc(Cl)cc3)C2)cc1 | 10.3 | 100 | –
56 | c1ccc(CN2CCN(c3ccccc3)C2)cc1 | – | 17.2 | –
57 | Cc1ccc(N2CCN(C)C2c2ccccc2)cc1 (stereo unspecified) | – | 8.9 | –
